Reference: the EternaBench riboswitch data

Tested on: MS2 coat protein
Assay: apparent Kd, MS2 coat protein; higher = weaker binding; RNA-MaP array; FMN 200 µM where present
In short: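 Binding was read on Illumina sequencing-chip clusters where stalled E. coli RNA polymerase had transcribed each design. A titration of SNAP-549-labelled MS2 coat protein began at 0.7 or 1.5 nM and doubled to 3 µM, once without ligand and once with constant ligand, in 100 mM Tris-HCl pH 7.5, 80 mM KCl, 4 mM MgCl2, BSA, DTT, yeast tRNA and Tween-20. The apparent Kd is the median of filtered per-cluster binding-curve fits, based on green signal normalised to red-channel RNA signal and control-cluster median Fmax.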

[1] = designed as: OFF switch for flavin mononucleotide, no ligand
[2] = ligand present: flavin mononucleotide, designed as: OFF switch for flavin mononucleotide
[3] = designed as: ON switch for flavin mononucleotide, no ligand
[4] = ligand present: flavin mononucleotide, designed as: ON switch for flavin mononucleotide

Sequence | apparent Kd [1] | apparent Kd [2] | apparent Kd [3] | apparent Kd [4]
GAGCUCGAUGAGAAGGGUUACAUGAGGAUCACCCAUGUCGACCUUGGCGUAACAGGAUAUCACCGGGCUCAGUGCGUUGACCCA | 27.1 nM | 121 nM | – | –
CUUUCGUGAGGAUAUGUGGCUUCAAUCGUGAGAUCGAGGCUACAGAAGGCACAUGAGGAUCACCCAUGUUCCUC | 37.9 nM | 388 nM | – | –
GCAGCAAUCUAAAACAUGAGGAUCACCCAUGUCGAGAGAUAUGAGGAUAUGCAUCGGAUGAAGAUGCAGAAGGCAUUGUGCUGC | – | – | 8.66 nM | 6.35 nM
AAAUCGUCAGGAUAUGCAUGUAAUUGUUACAUUUCUCCGUUGCAGAAGGGACAUGAGGAUCACCCAUGUAAGUC | 31.2 nM | 29.2 nM | – | –
ACAUGAGGAUCACCCAUGUUAUCAGGGACUUCAAUUAUUUGUAGAAGGAUGUUUUCUUGUUAGUCAUAGGAUAUACAAUUAAAU | 16 nM | 15.3 nM | – | –
GUAGCAUACCGAGGAUAUUCAUACCGUAAACGGACAUGAGGAUCACCCAUGUGGCGAAAGCCUUGGGAGAAGGCGGAAUGCUAC | – | – | 556 nM | 30.5 nM
AAAAGACAUGAGGAUCACCCAUGUCAAGACAUGGGAGGAUAUGCAUGGAAAACAUGCUGUGCAGAAGGCUCAUGUC | – | – | 32.6 nM | 22.4 nM
UUGGACGACGUAGGAUAUGUAGGAUAUUCCUACAUGAGGAUCACCCAUGUUGACAUGGAAGAAGGACAGAAGGACGAUGUCCAU | – | – | 261 nM | 5.57 nM
GGAAAUCAUGUAGGAUAUGCAUGGCGAAGCUACGCAGAAGGACAUGAGGAUCACCCAUGUUAUAGCGUCCGAGAAAGGAUGCGA | 55.6 nM | 114 nM | – | –
GGAGCAGGGUCAGGAUAUGUAGGUAGACGGCAAAUAGAAGGGACAUGAGGAUCACCCAUGUAACAUUAAAAUGAAGCAAGGGAG | 66.4 nM | 71.5 nM | – | –
CACGCGAAAAGGAGUACAUGAGGAUCACCCAUGUAGGGUGGGAGAAGGCCGGUCGAGAGGUUUAUGGAGGAUAUUUAGGUGUUG | – | – | 78.8 nM | 52.5 nM
AAAAGGUCAGGAUAUGCCCUCCUGGUGGAAAAGCCUGGUGGGCAGAAGGGACAUGAGGAUCACCCAUGUAAAAA | 60.8 nM | 81.8 nM | – | –
UGUAUAUAGGCAGGAUAUACAUGAAUAUAUAUGAUGUAGUAUGAUGUAACAUGAGGAUCACCCAUGUAGAAGGGCCAAUAUAUA | 40.8 nM | 135 nM | – | –
AGAGAUACGCUCGUCGGAAAGCGACAUGAGGAUCACCCAUGUAGAAGGCGAUGCGCAACUCGCAUUGAGGAUAUAUAGUGCAGC | 6.51 nM | 6.65 nM | – | –
GUGAAACAUGAGGAUCACCCAUGUGAGGAUAUGAUACUAUGUACUUCGGUACAUAGUAUCAGAAGGCACAGUGA | 96.1 nM | 282 nM | – | –
UUCUUCAGGUCAGGAUAUGCACAAGUUCAACGAGCAGAAGGGACAUGAGGAUCACCCAUGUAAAGGGCACCGGCUAACGUUCGA | 258 nM | 182 nM | – | –
AGAGCCUCGUGAGGAUAUACAUGAGGAUCACCCAUGUAAAUGAAAGAUACGUCGAAACGACGAAUGUAGAAGGCACGAGGCUCA | 17.8 nM | 65.9 nM | – | –
UGUCCAUAGCAGAAGGACAUGAAUAAUCAUGAAAACAUGAGGAUCACCCAUGUAGGAUAUGCUAUGGACUAAGAGCGAAAGCUC | 28.6 nM | 430 nM | – | –
UCAGUAGAGUCAGGAUAUACGUUAAAAUUUCCUCACAUGAGGAUCACCCAUGUAGAAGGGACUCUACUGUAAGUCGGAAACGAC | 35.2 nM | 686 nM | – | –
CUGACGAUGUAAGGAUAUGCUGAGGAUAACUCAGCAGAAGGUACAUGAGGAUCACCCAUGUAAUAAGAUCAAUAAUAACGUCAG | 15.3 nM | 32.1 nM | – | –
GCAGUACGCCUGGCAAUUUGCAAGCAGGAUAUCAGGCACCGUGAGACAUGAGGAUCACCCAUGUCUGAGAAGGGCUGGAGUUGC | 9.68 nM | 18.9 nM | – | –
UCGAAAAUACAAGGAUAUCAAUUGUAGCUAAAUUCAACAUGAGGAUCACCCAUGUAACUAUGGAGUGAGAAGGUGUAGUAAUUU | – | – | 113 nM | 450 nM
UUUUUGUGAGGAUAUGCGUAGUAGAACAAUAGUACUACUACGUAGAAGGCACAUGAGGAUCACCCAUGUUCCUC | 37.8 nM | 254 nM | – | –
AAAAAACAUGAGGAUCACCCAUGUGAAAAUAUGGGAGGAUAUACAAACACGAAAGUGAAAGUAGAAGGCCUAAAAA | – | – | 97 nM | 25.6 nM
ACUUGUAAGCAGAAGGCAGUCAUUAUAUUAAUCAUGUAGACAUGAGGAUCACCCAUGUAGAGUACUGAGGAUAUGCAUCGAUAG | 11 nM | 7.34 nM | – | –
GCCAACUCGUGAGGAUAUGGCACCUUAUUGGUGCCAGAAGGCAUGUCAAUUGACAUGAGGAUCACCCAUGUAUUAUAGUUGGCA | – | – | 563 nM | 88.2 nM
AAAUAAAGCAGUGUAUUAAGAUAACAUGAGGAUCACCCAUGUAGAAGGCUCGAGCAAAAUGCUCGAGAGGAUAUACAACACUGC | 5.04 nM | 9.55 nM | – | –
UUUAUUUAGGCAGGAUAUACAUGUAUAUAUAUUUCUUUAUAUCUUAUUACAUGAGGAUCACCCAUGUAGAAGGGCCUUCUUAUC | 30.1 nM | 34.5 nM | – | –

Sequence | apparent Kd [1] | apparent Kd [2] | apparent Kd [3] | apparent Kd [4]
UGGUGAAUUGAGAAGGGAACAGAUGUAGCUCCACAUGAGGAUCACCCAUGUUCAGGAUAUCAGUGCCCGACCUUGAGCGGUCGC | 7.92 nM | 11.8 nM | – | –
GACAUACAUGAGGAUCACCCAUGUUCAGAAGGACAAGGAUAUGUGUGGAAACCAUACUAUACAGAAGGUGUCUGUC | – | – | 37.6 nM | 19.9 nM
GUAGUAUUAAGUUCAUAAUAUAGGAUAGAAGGUGAAAAUUUGACAUGAGGAUCACCCAUGUAAUUCAAGGAUAUGUAGUAACUC | – | – | 97.7 nM | 80.1 nM
CCGAGUGGCGUACAGGAUAUGUUGCGUGGAACAUGAGGAUCACCCAUGUAUUUGCUCCUGCAUACGCAGAAGGGUGCGUCCUGGG | – | – | 52.9 nM | 17.4 nM
UACUUCCGAGGAUAUACAUGAGGAUCACCCAUGUGCUUCAGCAUUUUUUGAUGCAUGGGUAGAAGGCGGUAGUU | 315 nM | 270 nM | – | –
GUGUAGAUAGGAUAUGCGUGAGUCUAGCGAAGCUAGGCUCUACAUGAGGAUCACCCAUGUAGAAGGGUCUACAC | 21 nM | 18.1 nM | – | –
GUUCUUCCUGUAAGGAUAUCCAUGUGUCAGUUUAUGGAGAAGGUACAUGAGGAUCACCCAUGUCACCCGCGUUA | 18.4 nM | 51.2 nM | – | –
UAUAUAUAGUAAGGAUAUGUAUAUAUUUUACAAACAGAAGGUACUGACAUGAGGAUCACCCAUGUUUUAGUGUGGGCAUGUAGA | 57.8 nM | 60 nM | – | –
AUUUAUGGCCAGAAGGACAUGAGGAUCACCCAUGUAGGAUAUGGACGAUUUUGCCCGGCGGUUCGUUUAGGAAGCACCGGUGGU | – | – | 11.5 nM | 7.11 nM
GUCGUACAAGGAUAUACGGUGAGCUGUGAGUUAUCUGGGACACAUGAGGAUCACCCAUGUAGAAGGUGUCGACA | 310 nM | 470 nM | – | –
ACAGCCGUCUAGAAGGGCGUAACUAAUUCCUACGUAGGAUAUGGACGGACAUGAGGAUCACCCAUGUUUGCAUUCCUCGUGGUA | 7.74 nM | 8.46 nM | – | –
CCUAUACAUGAGGAUCACCCAUGUCAGGAUAUGGACAGCUACGUCAUAGGACGUAGCACCAGAAGGGACUGGCA | 50.1 nM | 130 nM | – | –
AAGCGAGGGACAGGAUAUGCGGCGAAACUCGCCGCAGAAGGGUCGACAUGAGGAUCACCCAUGUCCUUACGCUCCAAGUAAAGG | – | – | 216 nM | 436 nM
GAAGCACACAUUAACAUGAGGAUCACCCAUGUCAAAAGACGUGAGGAUAUGGAUCUGAAGAAGAUCCAGAAGGCACUGUGCUAA | – | – | 8.83 nM | 6 nM
GCACAUGAUACAGGAUAUGUAUUGGUAUUUAUAUACAGUUAUAUAAUAUUUACAGAAGGGUAUACAUGAGGAUCACCCAUGUGC | 81.3 nM | 41.7 nM | – | –
GGUCGUAAGGAGAAGGGCUACUGGUUGAAACCUGCGGCCUCUGGAACAUGAGGAUCACCCAUGUAGCAGGAUAUCCUUGCGUGA | 188 nM | 45.3 nM | – | –
GGUUGGCGAGGAUAUACAUGAGGAUCACCCAUGUGGUCCUGCGGUGGUCUCGCCCUUUGUAGAAGGCGCGGGUC | 35.7 nM | 30.6 nM | – | –
UGAUAACAUGUAGGAUAUGCAGCAUUGACCACUGCAGAAGGACAUGAGGAUCACCCAUGUACCGAUACUAUGGGAUCACGCAAU | 24.3 nM | 87.4 nM | – | –
UGUAUGGACAGAGGAUAUACGUGCUAGAGAUACUAGCUACAAAUCCUUACAUGAGGAUCACCCAUGUAGAAGGCUGUCCAUACU | 19.1 nM | 39.4 nM | – | –
CAGAAGUCAGGAUAUGCUGCUCGUCACUUGCGUGAUGAGUAGCAGAAGGGACAUGAGGAUCACCCAUGUAAAGG | 160 nM | 417 nM | – | –
GGAUAGGACAGAGGAUAUACGUGCUAGAGAUACUAGCAAAAUUUCCUGACAUGAGGAUCACCCAUGUAGAAGGCUGUCCUAUCG | 7.22 nM | 15.5 nM | – | –
AAGAGAAAAGCAGGAUAUCUAUAGGCUCCUUAACAUGAGGAUCACCCAUGUAGAGAAGGGCUAAGACCGACUCUUCGGAGUUGA | 9.23 nM | 27.6 nM | – | –
CAGGUAGACUGAGGAUAUACAUGACUUAGUCUAUCUAGGUCAUUAACCACAUGAGGAUCACCCAUGUAGAAGGCAGUCUGCCUG | 16.3 nM | 19.6 nM | – | –
ACGACUAGAGGAUAUACAUGAGGAUCACCCAUGUAACUGUCAGGAAACUGACGGAGAUGUAGAAGGCUAGUCGA | 16.8 nM | 37.4 nM | – | –
AAAUAAAGUACCUAGAUAUCCUCACAUGAGGAUCACCCAUGUCAGGAUAUUUGUCCUAAAAGGACAGAGAAGGGACAAGGUAUA | 5.52 nM | 9.72 nM | – | –
AGUACUCAAAGAGUACGCGUAAGCACAUGAGGAUCACCCAUGUAGGAUAUGCUACUCAAAGAGUAGUAGAAGGACAUAUUCCUC | 5.85 nM | 7.46 nM | – | –
GGACGACACAUCUACAUGAGGAUCACCCAUGUCAAAAGACAUGAGGAUAUGCUACCUAAUUGGUAGCAGAAGGCAUGGUCGUCC | – | – | 1370 nM | 67.2 nM
